pIC50: −log10 of the molar value.
Legend:
HepG2 [1] = test: Cytotoxicity against human HepG2 cells at 50 uM after 24 hrs using crystal violet staining by microplate reader analysis; type: functional; conditions: HepG2, 24 h
Summary of the method: (§1)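 HepG2 cells in MEM with 10% FBS were seeded at 10 000 cells/well and grown 24 h. The medium was then replaced with fresh medium/10% FBS, and cells were exposed to inhibitors for 24 h, or to none. Cells were fixed with 1.1% glutaraldehyde, stained with 0.1% crystal violet and solubilised in 10% acetic acid. A590 was converted to cell number with a standard curve.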

Homo sapiens [2] = species: Homo sapiens; test: Inhibition of human choline kinase assessed as incorporation of 14C from [methyl-14C]choline into phosphocholine at 50 uM after 20 mins by liquid scintillation counter
Summary of the method: (§2)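 Enzyme source was HepG2 cytosol (cells sonicated in 275 mM Tris pH 8.5, 12000 g supernatant), about 50 µg protein. Final mix: 100 mM Tris pH 8.5, 10 mM MgCl2, 10 mM ATP, with inhibitor. Started with 1 mM [methyl-14C]choline, 37 °C for 20 min, stopped by boiling. Phosphocholine was separated on silica TLC and counted by scintillation. IC50 was derived from the concentration series.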

Homo sapiens [3] = species: Homo sapiens; test: Inhibition of human choline kinase assessed as incorporation of 14C from [methyl-14C]choline into phosphocholine at 10 uM after 20 mins by liquid scintillation counter; summary of the method: as §2
HepG2 [4] = test: Cytotoxicity against human HepG2 cells at 10 uM after 24 hrs using crystal violet staining by microplate reader analysis; type: functional; conditions: HepG2, 24 h; summary of the method: as §1
[5] = Inhibition of human choline kinase assessed as incorporation of 14C from [methyl-14C]choline into phosphocholine after 20 mins by liquid scintillation counter; summary of the method: as §2
HepG2 [6] = test: Cytotoxicity against human HepG2 cells after 24 hrs using crystal violet staining by microplate reader analysis; type: functional, cell-based; conditions: HepG2, 24 h; summary of the method: as §1

Structure (SMILES)	inhibition at 50 µM (HepG2 [1]) [%]	inhibition (Homo sapiens [2]) [%]	inhibition (Homo sapiens [3]) [%]	inhibition at 10 µM (HepG2 [4]) [%]	pIC50 [5]	pIC50 (HepG2 [6])
Nc1ncnc2c1ncn2Cc1ccc(CCCCc2ccc(C[n+]3ccc(N4CCCC4)cc3)cc2)cc1	90.1	41.9	36.9	15.4		
CN(C)c1cc[n+](Cc2ccc(Cn3cnc(N)c4ncnc3-4)cc2)cc1	2.5	50.2	25	10.3		
CN(C)c1cc[n+](Cc2ccc(Cn3cnc4c(N)ncnc43)cc2)cc1	5.1	54.1	46.7	0		
Nc1ncnc2c1ncn2Cc1ccc(-c2ccc(C[n+]3ccc(N4CCCC4)cc3)cc2)cc1	45	72.8	50.2	10.4		
Nc1ncnc2c1ncn2Cc1ccc(C[n+]2ccc(N3CCCC3)cc2)cc1	15.5	27	0	0		
CN(C)c1cc[n+](Cc2ccc(-c3ccc(Cn4cnc(N)c5ncnc4-5)cc3)cc2)cc1	7	71.4	62.3	10	5.21	
Nc1ncnc2c1ncn2Cc1ccc(CCc2ccc(C[n+]3ccc(N4CCCC4)cc3)cc2)cc1	45	46.9	28.6	30.1		
CN(C)c1cc[n+](Cc2ccc(-c3ccc(Cn4cnc5c(N)ncnc54)cc3)cc2)cc1	10.3	51	37.6	0		
CN(C)c1cc[n+](Cc2ccc(CCCCc3ccc(Cn4cnc5c(N)ncnc54)cc3)cc2)cc1	45.5	89.7	66.7	10.2	4.97	4.30
Nc1ncn(Cc2ccc(CCc3ccc(C[n+]4ccc(N5CCCC5)cc4)cc3)cc2)c2ncnc1-2	30	24.8	0.1	11.6		
CN(C)c1cc[n+](Cc2ccc(CCc3ccc(Cn4cnc5c(N)ncnc54)cc3)cc2)cc1	10.5	81	38.6	10.5		
Nc1ncn(Cc2ccc(CCCCc3ccc(C[n+]4ccc(N5CCCC5)cc4)cc3)cc2)c2ncnc1-2	46.5	59.9	22.6	13.7		
CN(C)c1cc[n+](Cc2ccc(CCCCc3ccc(Cn4cnc(N)c5ncnc4-5)cc3)cc2)cc1	56.1	68.2	61.3	14.3		4.41

Source: ChEMBL document CHEMBL1949503, “Design, synthesis, theoretical calculations and biological evaluation of new non-symmetrical choline kinase inhibitors” (Eur J Med Chem, 2012)
